Bioassay records: PubChem BioAssay, several laboratories
PLK1 inh = PLK1 (human) kinase inhibition; recombinant PLK1 kinase, TR-FRET peptide phosphorylation; inhibition, % at 10 µM; 97,000 compounds, 0.53% hits; P53350;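 active means inhibition of 50% or more in the single-concentration screen; inactive means inhibition below 50%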;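 further: 0% = DMSO max control and 100% = H-89 dihydrochloride min control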
Cav32 inh = blocks human Cav3.2 T-type calcium channel | O95180 | B-score at 10 µM | Cav3.2-expressing cells, Fluo-4 calcium fluorescence FDSS; active compounds read low | 100,000 compounds, 4% hits;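 active means single-dose well whose peak fluorescence ratio is a statistical outlier from its plate by either plate-standardised score or position-corrected B-score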
FAK blocker = blocks human focal adhesion kinase activity; biochemical FAK kinase activity assay; 97,000 compounds, 0.84% hits; inhibition, %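 (tested at 7 µM)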; AID 727; Q05397; in the data active means inhibition above about 19%;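 further: 0% = DMSO and 100% = reference compound high control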
HIV Rev-RRE inh = HIV Rev-RRE protein-RNA interaction inhibition; P05866; Rev peptide-RRE RNA binding, FRET; inhibition, % at 8 µM; 97,000 compounds, 0.79% hits;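 active means inhibition above the screen-wide mean plus 3 SD, cut at about 35% in these data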;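 further: 0% = median DMSO wells and 100% = median Neomycin B control wells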
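Probe or stimulus: fluorescein-Rev peptide as binding partner; assay system: Cy5-tagged RRE RNA duplex with fluorescein-tagged Rev peptide; timing: 5 min compound–RNA preincubation, then 15 min with peptide, 25 °C; medium: HEPES pH 7.5 buffer with KCl, MgCl2, NaCl and EDTA; signal: fluorescein-to-Cy5 FRET, 480 nm excitation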
PLK1 PBD inh = inhibitors of human Plk1 polo box domain binding; Plk1 PBD phosphopeptide binding, fluorescence polarization; inhibition, %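 (tested at about 20 µM)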; 97,000 compounds, 0.13% hits; AID 693; in the data active means inhibition above about 34%, passing the limit was not always enough
EphB4 ephrin blk = antagonists of human EphB4-ephrin-B2 interaction. P54760. EphB4 LBD / TNYL-RAW-Alexa532 peptide, fluorescence polarization. inhibition, % at 7 µM. 97,000 compounds, 0.15% hits. AID 720;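 active means inhibition above the screen-wide mean inhibition plus 3 SD, cut at about 15% in these data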;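 further: 0% = DMSO wells and 100% = excess unlabeled TNYL-RAW peptide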
Target sequence (P54760 whole entry, looked up, the tested form may be a part): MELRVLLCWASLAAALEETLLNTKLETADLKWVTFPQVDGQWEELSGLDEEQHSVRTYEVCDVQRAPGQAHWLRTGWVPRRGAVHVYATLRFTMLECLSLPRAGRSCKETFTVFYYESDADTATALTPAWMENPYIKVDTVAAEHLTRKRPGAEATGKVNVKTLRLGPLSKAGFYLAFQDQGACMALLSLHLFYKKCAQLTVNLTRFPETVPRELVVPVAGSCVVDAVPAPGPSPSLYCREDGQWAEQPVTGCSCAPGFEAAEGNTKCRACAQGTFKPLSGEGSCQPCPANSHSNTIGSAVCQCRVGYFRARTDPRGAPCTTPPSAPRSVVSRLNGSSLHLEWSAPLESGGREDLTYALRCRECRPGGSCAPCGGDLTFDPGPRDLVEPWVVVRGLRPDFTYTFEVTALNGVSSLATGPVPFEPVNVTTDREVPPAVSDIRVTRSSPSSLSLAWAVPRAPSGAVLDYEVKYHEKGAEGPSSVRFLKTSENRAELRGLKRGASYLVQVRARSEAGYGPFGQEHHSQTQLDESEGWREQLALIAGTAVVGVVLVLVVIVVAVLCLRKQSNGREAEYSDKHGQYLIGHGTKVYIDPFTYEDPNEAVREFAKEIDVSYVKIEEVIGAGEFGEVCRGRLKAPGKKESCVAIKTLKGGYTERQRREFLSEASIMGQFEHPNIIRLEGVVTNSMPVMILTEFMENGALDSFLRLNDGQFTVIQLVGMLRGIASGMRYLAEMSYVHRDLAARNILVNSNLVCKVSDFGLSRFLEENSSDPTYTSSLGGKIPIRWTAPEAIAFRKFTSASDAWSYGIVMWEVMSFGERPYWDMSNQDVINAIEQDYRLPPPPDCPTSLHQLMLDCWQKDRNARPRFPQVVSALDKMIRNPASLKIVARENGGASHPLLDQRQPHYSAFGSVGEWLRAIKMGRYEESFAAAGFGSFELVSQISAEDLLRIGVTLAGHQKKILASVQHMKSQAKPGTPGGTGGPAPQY
The depositor's hits bear a star; nt = no result given; [ ] = another dose, or the depositor's remark. A selection: hits, their analogues and other compounds. The true share with any hit is near 5.3%.

SMILES	PLK1 inh	Cav32 inh	FAK blocker	HIV Rev-RRE inh	PLK1 PBD inh	EphB4 ephrin blk
CC1CC(N(C(=O)c2ccc(Cl)cc2)c2ccccc2)c2ccccc2N1C(=O)c1ccco1 (centres undefined)	-5.0	-5.74*	7.1	-0.1	-27.2	-0.6
CCOC(=O)Cc1csc(NC(=O)COc2ccccc2)n1	-8.5	-1.74	1.5	2.8	15.3	2.4
O=C(NCC1CC1)c1ccc(Nc2nc3ccc(Br)cc3[nH]2)cc1	-8.0	-0.0862	16.7	9.6	12.8	-6.4
FC(F)(F)c1cc(C(F)(F)F)c2ccc(N3CCN(c4ccc(Cl)cc4)CC3)nc2n1	-9.0	-7.03*	0.0	19.2	27.3	-7.5
Cc1ccc(SCCN2CCN(CC(C)C)CCC2=O)cc1	nt	-0.23	nt	nt	nt	nt
O=C(NCc1ccco1)C(c1ccco1)N(C(=O)Cn1nnc2ccccc21)c1ccc2c(c1)CCC2 (centres undefined)	-7.7	-4.34*	-2.8	0.8	-8.0	-1.9
CCC1(CC)C(=O)C2=C3C1[C@H](C(=O)OC)C=C(C(=O)OC)C[C@H]3n1c(=O)n(-c3ccccc3)c(=O)n1[C@H]2C (some centres undefined)	nt	-0.0123	nt	nt	nt	nt
CC(=O)c1ccccc1OCC(O)CN1CCN(C(c2ccccc2)c2ccccc2)CC1 (centres undefined)	-7.4	-7.09*	-1.7	2.0	6.2	-4.5
Cc1c(C(=O)NC(C)C)sc2ncn(CC(=O)N3CCC(C)CC3)c(=O)c12	-11.0	1.25	-1.9	3.5	18.7	8.7
CCOc1ccc(N(CC(=O)NCc2ccc(F)cc2)S(=O)(=O)c2c(C)noc2C)cc1	67.1*	-0.612	-1.6	7.6	-6.7	-6.2
CCN(C(=O)c1ccc2c(Cl)c3c(nc2c1)CCC3)c1cccc(C)c1	nt	-5.58*	nt	nt	nt	nt
CCOc1nc(Nc2ccc(OC)cc2)nc(OCC)n1	6.3	-0.00216	-1.2	2.0	-9.4	-3.6
O=C1CCN(S(=O)(=O)c2ccccc2)CCN1CCOCc1ccc(Cl)cc1	nt	-0.442	nt	nt	nt	nt
CCOC(=O)C(CC)Sc1nnc2cc(C)c3ccccc3n12 (centres undefined)	-10.5	1	1.5	7.9	-8.8	-2.4
O=C(NCc1cccc(C(F)(F)F)c1)C1CC2Cn3c(nc4ccccc43)C2N1Cc1ccccc1 (centres undefined)	nt	-1.42	nt	nt	nt	nt
Cc1cccc(N2C(=O)CSC2c2cccnc2)c1 (centres undefined)	-5.5	-0.148	-1.0	11.8	1.6	3.5
CCC(=O)N1CCN(c2ccc(OC)cc2[N+](=O)[O-])CC1	-1.1	0.716	1.5	-0.2	5.0	7.7
O=c1[nH]c2cc3c(cc2cc1CN(Cc1nnnn1CC1CCCO1)C1CCCCC1)OCO3 (centres undefined)	-11.2	nt	5.0	39.5*	11.8	-9.0
CCO[C@@H]1OC(C(=O)N2CCN(C)CC2)=C[C@H](c2coc3ccccc3c2=O)[C@H]1CCCO	nt	0.291	nt	nt	nt	nt
O=C(Nc1ccccc1)C1(c2ccccc2)CC1(Cl)Cl (centres undefined)	nt	-7.54*	nt	nt	nt	nt
Cc1cccc(N2C(N)=C(C#N)C(C#N)(C#N)C2c2ccccc2)c1 (centres undefined)	-7.2	nt	13.8	12.6	-9.5	1.4
Cc1c(C)c2cc(Cl)c(O)c(CN3CCCC(C)C3)c2oc1=O (centres undefined)	-16.6	1.29	-3.5	-1.1	-14.5	-2.3
Cc1ccccc1N1C(=O)c2cccc3c(N(C)CCO)ccc(c23)C1=O	-33.4	-4.25*	-3.5	125.5*[fluorescence artefact?]	-26.2	3.3
COc1cccc(CNC(=O)CSCc2cnn(-c3ccccc3)c2-n2cccc2)c1OC	-6.1	-5.98*	-0.7	7.2	-6.4	0.5
O=C1c2cccc3c(N4CCCCC4)ccc(c23)C(=O)N1c1ccccn1	-28.6	-6.92*	4.8	126.3*[fluorescence artefact?]	-134.2	6.5
SMILES	PLK1 inh	Cav32 inh	FAK blocker	HIV Rev-RRE inh	PLK1 PBD inh	EphB4 ephrin blk
CCCCN(C)c1nc(-c2ccco2)c2c(c1C#N)CC(C)(C)OC2	-18.1	-3.8*	4.8	13.8	0.0	0.9
CC/C=C\[C@H](O)[C@H](O)C1=C(C)C(=O)[C@]2(O1)C(=O)N[C@@](OC)(C(=O)c1ccccc1)C2O (some centres undefined)	nt	0.176	nt	nt	nt	nt
O=C(CS(=O)(=O)c1ccccc1)Nc1nc(-c2ccccc2)cs1	-10.0	-4.92*	4.1	6.0	5.8	1.4
CCCSc1nnc(-c2c[nH]c3ccccc23)n1C	64.1*	0.692	3.5	5.9	4.0	5.9
O=C(NCc1nc2ccccc2[nH]1)C1=C[C@H](c2coc3ccccc3c2=O)C[C@H](OCCCCO)O1	nt	-0.0136	nt	nt	nt	nt
CCOCCCNC(=O)COc1ccc(OC)cc1	-5.5	nt	-0.5	1.8	-19.2	2.1
O=C(c1ccccc1Oc1ccccc1)N1CCN(c2ccccc2F)CC1	-10.3	-5.41*	1.1	3.2	13.7	0.5
CCOc1ccccc1CN(CCc1ccc2c(c1)OCO2)Cc1ccccn1	2.2	-4.33*	-7.4	7.9	-11.1	3.4
COc1cccc(OC)c1C(=O)NC(=S)N1CCN(c2ccc(C(F)(F)F)cc2[N+](=O)[O-])CC1	-7.6	-5.5*	15.2	-2.4	1.0	-3.6
Cc1ccc(NC(=O)C2(NC(=O)c3cccc(N4C(=O)CSC4c4ccccc4)c3)CCCCC2)cc1 (centres undefined)	-7.7	-6.93*	-2.1	4.2	-8.6	6.0
OCCNc1nc(Nc2ccccc2O)nc(N2CCCC2)n1	nt	0.738	nt	nt	nt	nt
COc1ccc(OCc2nn3c(-c4ccco4)nnc3s2)cc1	7.5	-0.596	1.4	3.6	-0.6	-2.9
N#CCCn1c(C2CCCCC2)nc2ccccc21	-1.6	1.5	2.2	5.0	-0.7	-4.3
CCN(Cc1ccncc1)C(=O)C1CCN(S(=O)(=O)c2cccs2)CC1	-14.3	0.676	0.8	4.8	3.1	-0.7
Cc1cc2cc(CN(Cc3ccc4c(c3)OCO4)C(=O)c3ccco3)c(=O)[nH]c2cc1C	-21.1	-6.28*	-1.6	5.3	11.5	-2.2
CCn1c(C)c(C(C)=O)c(N2CCN(c3ccccc3)CC2)nc1=S	4.1	0.694	-2.8	42.3*	-5.0	-3.1
Cc1ccc2oc(C(Cl)(Cl)Cl)cc(=O)c2c1	-14.8	0.234	-0.4	6.1	-20.4	-1.4
O=C1c2cccc3c([N+](=O)[O-])ccc(c23)C(=O)N1c1ccc(Cl)cn1	-9.2	nt	3.8	69.0*	-60.6	-2.3
CCCCC(=O)NC(c1cccc([N+](=O)[O-])c1)c1c(OC(C)=O)ccc2ccccc12 (centres undefined)	-5.5	-7.73*	2.5	0.5	-23.5	-3.3
CCc1cccc(NC(=O)CSC2=NS(=O)(=O)c3ccccc32)c1	-6.0	-5.43*	1.0	11.1	0.8	0.6
Cc1cccc(N2CCN(c3cccc(C)c3)C2c2cccnc2)c1	-12.2	-4.82*	0.4	-1.1	16.9	1.5
N#Cc1nc(-c2ccco2)oc1N1CCC(Cc2ccccc2)CC1	-2.1	-3	-0.1	20.2	-8.8	-6.4
CCc1nc(N2CCN(Cc3ccc4c(c3)OCO4)CC2)c2oc3ccccc3c2n1	-8.9	0.0421	2.6	-1.8	-0.3	-6.2
Cc1c(NC(=O)c2cnn3c2NC(c2ccc(Br)cc2)CC3C(F)(F)F)c(=O)n(-c2ccccc2)n1C (centres undefined)	-6.5	-7.77*	5.7	-1.5	21.6	-1.5
C=CCN=C(NC#N)SCc1ccccc1Cl	-8.7	0.0674	3.1	6.6	-5.2	7.2
O=C(CSc1ccc(Cl)cc1)N1CCN(c2ccc(Cl)cc2[N+](=O)[O-])CC1	-10.6	-3.79*	5.9	11.2	11.4	-3.6
